Test results as given in ChEMBL document CHEMBL1671747, “Efficacy and safety of intravenous peramivir for treatment of seasonal influenza virus infection” (Antimicrob Agents Chemother, 2010).
pIC50: −log10 of the molar value. Activity calls are given as the source filed them. The rule behind the calls is not given here.

Key:
Plasma = experiment: Plasma concentration in human at 600 mg, iv after 36 to 48 hrs; assay type: ADME, organism-based; details: in vivo
How it was run: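 Subjects received a single IV infusion of 300 or 600 mg (mean 5.0 or 10.0 mg/kg; median infusion 0.63 h). Plasma was sampled just before the infusion ended, and on days 2 and 3. Samples were deproteinized and run on C18 LC/MS-MS. Values are medians at end of infusion, 18–24 h and 36–48 h after infusion.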

Homo sapiens [1] = experiment: Toxicity in human patient infected with Influenza virus assessed as nausea at 600 mg, iv; assay type: organism-based; details: in vivo
How it was run: (§1)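 In this randomized trial, subjects received a single intravenous infusion of peramivir (300 mg or 600 mg) or matching placebo; the median infusion lasted 0.63 h. Subjects were followed at visits on days 1, 2 (optional), 3, 5, 9 and 14. Adverse-event incidences across the 298 treated subjects were compared with placebo using Fisher's exact test.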

Homo sapiens [2] = experiment: Toxicity in human patient infected with Influenza virus assessed as urine containing albumine at 300 mg, iv; assay type: organism-based; details: in vivo
How it was run: (§2)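 Subjects received a single intravenous peramivir dose (300 or 600 mg) or placebo, infused over a median of 0.63 h. Urinalysis covered protein, albumin and sediment, among other analytes. Urine was collected at baseline and on days 3 and 14 and tested by blinded technicians. Incidence in the safety population (n = 298 treated) was compared with placebo by Fisher's exact test.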

Homo sapiens [3] = experiment: Toxicity in human patient infected with Influenza virus assessed as increase in blood creatinine level at 600 mg, iv; assay type: organism-based; details: in vivo
How it was run: (§3)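 One IV dose of 300 or 600 mg or placebo was given to adults with influenza. Blood (hematology, biochemistry) and urine (including NAG, β2- and α1-microglobulin, protein) were sampled at baseline, day 3 and day 14 by blinded technicians. Adverse-event incidence versus placebo was compared by Fisher's exact test.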

Homo sapiens [4] = experiment: Toxicity in human patient infected with Influenza virus assessed as lymphocyte morphology abnormal at 300 mg, iv; assay type: organism-based; details: in vivo
How it was run: (§4)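 Adults with seasonal influenza received one intravenous infusion of peramivir (300 or 600 mg) or matching placebo; the median infusion lasted 0.63 h. Blood for haematology, including the white-cell differential, was taken at baseline and on days 3 and 14. Tests were run by blinded technicians. Adverse-event incidence in the 298-subject safety population was compared with placebo by Fisher's exact test.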

Homo sapiens [5] = experiment: Toxicity in human patient infected with Influenza virus assessed as nasopharyngitis at 600 mg, iv; assay type: organism-based; details: in vivo; how it was run: as §1
Homo sapiens [6] = experiment: Toxicity in human patient infected with Influenza virus assessed as diarrhea at 600 mg, iv; assay type: organism-based; details: in vivo
How it was run: (§5)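 Adverse events were recorded after one IV dose of 300 or 600 mg or placebo in adults with influenza. Incidence in each peramivir group was compared with placebo by Fisher's exact test.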

Homo sapiens [7] = experiment: Toxicity in human patient infected with Influenza virus assessed as beta-N-Acetyl-D-glucosaminidase at 600 mg, iv; assay type: organism-based; details: in vivo; how it was run: as §3
Homo sapiens [8] = experiment: Toxicity in human patient infected with Influenza virus assessed as increase in alanine aminotransferase at 600 mg, iv; assay type: organism-based; details: in vivo; how it was run: as §3
Homo sapiens [9] = experiment: Toxicity in human patient infected with Influenza virus assessed as diarrhea at 300 mg, iv; assay type: organism-based; details: in vivo; how it was run: as §5
Homo sapiens [10] = experiment: Toxicity in human patient infected with Influenza virus assessed as decrease in total Protein at 300 mg, iv; assay type: organism-based; details: in vivo; how it was run: as §3
Influenza A virus [11] = experiment: Antiviral activity against Influenza A virus H1N1 infected in human patient assessed as alleviation time of symptoms at 600 mg, iv (reference value: 81.4 hrs); assay type: functional
Homo sapiens [12] = experiment: Toxicity in human patient infected with Influenza virus assessed as white blood cells-positive urine at 300 mg, iv; assay type: organism-based; details: in vivo; how it was run: as §2
Homo sapiens [13] = experiment: Toxicity in human patient infected with Influenza virus assessed as occurrence of bronchitis at 300 mg, iv; assay type: organism-based; details: in vivo; how it was run: as §1
Homo sapiens [14] = experiment: Toxicity in human patient infected with Influenza virus assessed as increase in alpha1 microglobulin at 600 mg, iv; assay type: organism-based; details: in vivo; how it was run: as §3
Homo sapiens [15] = experiment: Toxicity in human patient infected with Influenza virus assessed as increase in monocyte at 300 mg, iv; assay type: organism-based; details: in vivo; how it was run: as §4
Homo sapiens [16] = experiment: Toxicity in human patient infected with Influenza virus assessed as increase in lymphocyte at 600 mg, iv; assay type: organism-based; details: in vivo; how it was run: as §3
Homo sapiens [17] = experiment: Toxicity in human patient infected with Influenza virus assessed as monocyte at 600 mg, iv; assay type: organism-based; details: in vivo; how it was run: as §4
Homo sapiens [18] = experiment: Toxicity in human patient infected with Influenza virus assessed as increase in alanine aminotransferase at 300 mg, iv; assay type: organism-based; details: in vivo; how it was run: as §3
Homo sapiens [19] = experiment: Toxicity in human patient infected with Influenza virus assessed as decrease in total Protein at 600 mg, iv; assay type: organism-based; details: in vivo; how it was run: as §3
[20] = system: unidentified influenza virus; experiment: Antiviral activity against Influenza virus infected in human patient assessed as decrease in virus-positive patients at 300 mg, iv on day 9; assay type: functional
How it was run: (§6)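 Nasal and throat swabs were taken at baseline and on days 2, 3, 5 and 9, held in 2 ml transport medium, and titrated on MDCK cells in triplicate: 10-fold dilutions, 3 μg/ml trypsin, 1 h adsorption, washes, then 3 days at 37°C. CPE gave TCID50/ml by Spearman-Karber; positive meant ≥1.1 log10 TCID50/ml. Proportions were compared by Mantel-Haenszel test stratified for smoking and baseline score.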

Homo sapiens [21] = experiment: Toxicity in human patient infected with Influenza virus assessed as nasopharyngitis at 300 mg, iv; assay type: organism-based; details: in vivo; how it was run: as §1
Homo sapiens [22] = experiment: Toxicity in human patient infected with Influenza virus assessed as occurrence of diarrhea at 600 mg, iv; assay type: organism-based; details: in vivo; how it was run: as §1
Homo sapiens [23] = experiment: Toxicity in human patient infected with Influenza virus assessed as decrease in white blood cell count at 300 mg, iv; assay type: organism-based; details: in vivo; how it was run: as §3
[24] = system: unidentified influenza virus; experiment: Antiviral activity against Influenza virus infected in human patient assessed as decrease in virus-positive patients at 600 mg, iv on day 9; assay type: functional; how it was run: as §6
Homo sapiens [25] = experiment: Toxicity in human patient infected with Influenza virus assessed as increase in blood glucose at 600 mg, iv; assay type: organism-based; details: in vivo; how it was run: as §3
Influenza B virus = experiment: Antiviral activity against influenza B virus infected in MDCK cells assessed as inhibition of neuraminidase activity by fluorimetric assay; assay type: functional, organism-based
How it was run: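 Viruses were isolated from baseline patient swabs on MDCK cells. Neuraminidase inhibition was measured by a standard fluorometric assay. IC50 came from plotting percent inhibition of neuraminidase activity against inhibitor concentration, reported as mean ± SD of three independent experiments.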

[26] = system: unidentified influenza virus; experiment: Antiviral activity against Influenza virus infected in human patient assessed as resumption time of usual activities at 300 mg, iv; assay type: functional
[27] = system: unidentified influenza virus; experiment: Antiviral activity against Influenza virus infected in human patient assessed as decrease in virus-positive patients at 300 mg, iv on day 3; assay type: functional; how it was run: as §6
Influenza A virus [28] = experiment: Antiviral activity against Influenza A virus H1N1 infected in human patient assessed as alleviation time of symptoms at 300 mg, iv (reference value: 81.4 hrs); assay type: functional
Homo sapiens [29] = experiment: Toxicity in human patient infected with Influenza virus assessed as increase in alpha1 Microglobulin at 300 mg, iv; assay type: organism-based; details: in vivo; how it was run: as §3
Homo sapiens [30] = experiment: Toxicity in human patient infected with Influenza virus assessed as increase in aspartate aminotransferase at 600 mg, iv; assay type: organism-based; details: in vivo; how it was run: as §3
[31] = system: unidentified influenza virus; experiment: Antiviral activity against Influenza virus infected in human patient assessed as reduction in fever at 600 mg, iv after 24 hrs; assay type: functional, organism-based
How it was run: (§7)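 A single IV dose of 300 or 600 mg or placebo was given to adults with seasonal influenza. The outcome was the proportion of subjects with postbaseline normal temperature (<37.0°C). Groups were compared by Mantel-Haenszel test stratified for smoking and baseline composite symptom score.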

[32] = system: unidentified influenza virus; experiment: Antiviral activity against Influenza virus infected in human patient assessed as reduction in fever at 300 mg, iv after 24 hrs; assay type: functional, organism-based; how it was run: as §7
Homo sapiens [33] = experiment: Toxicity in human patient infected with Influenza virus assessed as increase in blood lactate dehydrogenase at 300 mg, iv; assay type: organism-based; details: in vivo; how it was run: as §3

For `CCC(CC)[C@H](NC(C)=O)[C@@H]1[C@H](O)[C@@H](C(=O)O)C[C@H]1NC(=N)N` [PERAMIVIR ANHYDROUS], which Cp (Plasma) is on record?
The Cp was 10.7 ng/mL.

What about the Activity (Homo sapiens [1]) of the same compound?
Its Activity is “Toxic”.

What about the Activity (Homo sapiens [2]) of the same compound?
The Activity was “Toxic”.

And the Activity (Homo sapiens [3])?
The Activity was “Toxic”.

And the Activity (Homo sapiens [4])?
Its Activity is “Toxic”.

And the Activity (Homo sapiens [5])?
Its Activity is “Toxic”.

And the Activity (Homo sapiens [6])?
The Activity was “Toxic”.

What about the Activity (Homo sapiens [7]) of the same compound?
The Activity was “Toxic”.

What about the Activity (Homo sapiens [8]) of the same compound?
Its Activity is “Toxic”.

What about the Activity (Homo sapiens [9]) of the same compound?
Its Activity is “Toxic”.

And the Activity (Homo sapiens [10])?
Its Activity is “Toxic”.

And the Time (Influenza A virus [11])?
The Time was 62.6 h.

And the Activity (Homo sapiens [12])?
Its Activity is “Toxic”.

What about the Activity (Homo sapiens [13]) of the same compound?
Its Activity is 3%.

What about the Activity (Homo sapiens [14]) of the same compound?
The Activity was “Toxic”.

What about the Activity (Homo sapiens [15]) of the same compound?
The Activity was “Toxic”.

And the Activity (Homo sapiens [16])?
The Activity was “Toxic”.

What about the Activity (Homo sapiens [17]) of the same compound?
Its Activity is “Toxic”.

What about the Activity (Homo sapiens [18]) of the same compound?
Its Activity is “Toxic”.

What about the Activity (Homo sapiens [19]) of the same compound?
Its Activity is “Toxic”.

What about the “inhibition (INH)” value [20] of the same compound?
The value was 0%.

What about the Activity (Homo sapiens [21]) of the same compound?
The Activity was “Toxic”.

What about the Activity (Homo sapiens [22]) of the same compound?
Its Activity is 15.2%.

What about the Activity (Homo sapiens [23]) of the same compound?
The Activity was “Toxic”.

What about the “inhibition (INH)” value [24] of the same compound?
Its value is 1.1%.

What about the Activity (Homo sapiens [25]) of the same compound?
Its Activity is “Toxic”.

What about the pIC50 (Influenza B virus) of the same compound?
The pIC50 was 8.52.

And the Time [26]?
Its Time is 125.6 h.

What about the “inhibition (INH)” value [27] of the same compound?
Its value is 36.8%.

What about the Time (Influenza A virus [28]) of the same compound?
Its Time is 52.5 h.

And the Activity (Homo sapiens [29])?
Its Activity is “Toxic”.

And the Activity (Homo sapiens [30])?
The Activity was “Toxic”.

What about the Activity [31] of the same compound?
The Activity was “Active”.

What about the Activity [32] of the same compound?
Its Activity is “Active”.

What about the Activity (Homo sapiens [33]) of the same compound?
Its Activity is “Toxic”.
